# From ChEMBL document CHEMBL1156147, “Phosphoramidates of 2'-beta-D-arabinouridine (AraU) as phosphate prodrugs; design, synthesis, in vitro activity and metabolism” (Bioorg Med Chem, 2010)
# Calls of active or inactive are those of the source. The rule behind the calls is not given here.
# Legend:
# [1] = tested on: A549; assay: Cytostatic activity against human A549 cells after 96 hrs by MTT assay; type: functional, cell-based; conditions: A549, 96 h
# Method in brief: (§1)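 Cells were seeded at 5 × 10^3 per well and allowed 24 h to adhere. Compound was added from DMSO stocks as decimal dilutions (final 0.1–100 μM) for 96 h at 37 °C, 5% CO2. MTT (final 0.5 mg/mL) was added for 4 h and formazan solubilised in 10% Triton X-100/PBS. Absorbance was read at 540 nm. IC50 is inhibition relative to control.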
# [2] = tested on: Human alphaherpesvirus 2; assay: Antiviral activity against Herpes simplex virus2 G assessed as inhibition of virus-induced cytopathicity by cell based assay; type: functional, organism-based; conditions: strain G
# Method in brief: (§2)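 Cytopathicity reduction in confluent HEL, Vero, HeLa, CFKC or MDCK monolayers. Cells were inoculated with 100 CCID50 of virus and allowed 1–2 h adsorption. Residual virus was then removed and cells were incubated with serially varied compound. CPE was scored once complete in untreated infected controls. EC50 is the concentration halving virus-induced cytopathicity.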
# [3] = tested on: KG-1; assay: Cytostatic activity human KG1 cells; type: functional, cell-based
# Method in brief: (§3)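 Leukaemia cells were exposed to serial dilutions from 100 μM down to 0.02 μM for 72 h at 37 °C, 5% CO2. MTS was then added for a further 4 h. Absorbance was read at 490 nm and viability calculated relative to untreated controls. IC50 is the concentration at which 50% of cells are no longer viable.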
# [4] = tested on: Influenza A virus; assay: Antiviral activity against influenza A virus H3N2 assessed as inhibition of virus-induced cytopathicity by cell based assay; type: functional, organism-based
# [5] = tested on: U-937; assay: Cytostatic activity human U937 cells; type: functional, cell-based; method in brief: as §3
# [6] = tested on: Punta Toro virus; assay: Antiviral activity against Punta Toro virus assessed as inhibition of virus-induced cytopathicity by cell based assay; type: functional, organism-based; method in brief: as §2
# [7] = tested on: Mammalian orthoreovirus 1; assay: Antiviral activity against Reovirus 1 assessed as inhibition of virus-induced cytopathicity by cell based assay; type: functional, organism-based; method in brief: as §2
# [8] = tested on: HL-60; assay: Cytostatic activity against human HL60 cells; type: functional, cell-based; method in brief: as §3
# [9] = tested on: Vaccinia virus; assay: Antiviral activity against Vaccinia virus lederle assessed as inhibition of virus-induced cytopathicity by cell based assay; type: functional, organism-based; conditions: Orthopoxvirus vaccinia
# [10] = tested on: Influenza A virus; assay: Antiviral activity against influenza A virus H1N1 assessed as inhibition of virus-induced cytopathicity by cell based assay; type: functional, organism-based
# [11] = tested on: Human alphaherpesvirus 1; assay: Antiviral activity against HSV1 KOS assessed as inhibition of virus-induced cytopathicity by cell based assay; type: functional, organism-based; method in brief: as §2
# [12] = tested on: Human immunodeficiency virus 1; assay: Antiviral activity against HIV1 3B infected human CEM cells assessed as inhibition of syncytia formation after 4 days; type: functional, organism-based; conditions: CCRF-CEM
# Method in brief: (§4)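 Human CEM cells (~3 × 10^5 cells/mL) were infected with ~100 CCID50/mL of HIV-1(IIIB) or HIV-2(ROD) and seeded with compound dilutions. Syncytia formation was examined microscopically after 4 days at 37 °C. EC50 is the concentration reducing virus-induced cytopathicity by 50%.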
# [13] = tested on: Human respirovirus 3; assay: Antiviral activity against Human parainfluenza virus 3 assessed as inhibition of virus-induced cytopathicity by cell based assay; type: functional, organism-based; method in brief: as §2
# [14] = tested on: Coxsackievirus B4; assay: Antiviral activity against Coxsackievirus B4 assessed as inhibition of virus-induced cytopathicity by cell based assay; type: functional, organism-based; method in brief: as §2
# [15] = tested on: MCF7; assay: Cytostatic activity against human MCF7 cells after 96 hrs by MTT assay; type: functional, cell-based; conditions: MCF7, 96 h; method in brief: as §1
# [16] = tested on: Respiratory syncytial virus; assay: Antiviral activity against Respiratory syncytial virus Long assessed as inhibition of virus-induced cytopathicity by cell based assay; type: functional, organism-based; method in brief: as §2
# [17] = tested on: CCRF-CEM; assay: Cytostatic activity human CEM cells; type: functional, cell-based
# [18] = tested on: PC-3; assay: Cytostatic activity against human PC3 cells after 96 hrs by MTT assay; type: functional, cell-based; conditions: PC-3, 96 h; method in brief: as §1
# [19] = tested on: Human alphaherpesvirus 1; assay: Antiviral activity against thymidine kinase deficient acyclovir resistant HSV1 KOS assessed as inhibition of virus-induced cytopathicity by cell based assay; type: functional, organism-based
# [20] = tested on: LoVo; assay: Cytostatic activity against human LoVo cells after 96 hrs by MTT assay; type: functional, cell-based; method in brief: as §1
# [21] = tested on: Human immunodeficiency virus 2; assay: Antiviral activity against HIV2 infected human CEM cells assessed as inhibition of syncytia formation after 4 days; type: functional, organism-based; conditions: CCRF-CEM; method in brief: as §4
# [22] = tested on: NB-4; assay: Cytostatic activity against human NB4 cells; type: functional, cell-based; method in brief: as §3
# [23] = tested on: Sindbis virus; assay: Antiviral activity against Sindbis virus assessed as inhibition of virus-induced cytopathicity by cell based assay; type: functional, organism-based; method in brief: as §2
# [24] = tested on: L1210; assay: Cytostatic activity mouse L1210 cells; type: functional, cell-based
# [25] = tested on: Vesicular stomatitis virus; assay: Antiviral activity against Vesicular stomatitis virus assessed as inhibition of virus-induced cytopathicity by cell based assay; type: functional, organism-based
# [26] = Metabolic stability assessed as half life in the presence of carboxypeptidase Y after 3 hrs at pH 7.6; type: ADME; conditions: Saccharomyces cerevisiae (yeast)
Compound,inhibition [2],IC50 [3] [µM],inhibition [4],IC50 [5] [µM],inhibition [6],inhibition [7],IC50 [8] [µM],inhibition [9],inhibition [10],inhibition [11],inhibition [12],inhibition [13],inhibition [14],inhibition [16],IC50 [17] [µM],inhibition [19],inhibition [21],IC50 [22] [µM],inhibition [23],IC50 [24] [µM],other results
C[C@@H](NP(=O)(OC[C@H]1O[C@@H](n2ccc(=O)[nH]c2=O)[C@@H](O)[C@@H]1O)Oc1ccccc1)C(=O)OCc1ccccc1 (some centres not stated),inactive,90,inactive,> 100,inactive,inactive,92,inactive,inactive,inactive,inactive,inactive,inactive,inactive,313,inactive,inactive,88,inactive,470,IC50 [1]: > 100 µM; IC50 [15]: 50 µM; IC50 [18]: > 100 µM; IC50 [20]: > 100 µM; inhibition [25]: inactive
COC(=O)[C@H](C)NP(=O)(OC[C@H]1O[C@@H](n2ccc(=O)[nH]c2=O)[C@@H](O)[C@@H]1O)Oc1ccccc1 (some centres not stated),inactive,32,inactive,> 100,inactive,inactive,> 100,inactive,inactive,inactive,inactive,inactive,inactive,inactive,> 500,inactive,inactive,53,inactive,> 500,IC50 [1]: > 100 µM; IC50 [15]: > 100 µM; IC50 [18]: > 100 µM; IC50 [20]: > 100 µM; inhibition [25]: inactive
C[C@H](NP(=O)(OC[C@H]1O[C@@H](n2ccc(=O)[nH]c2=O)[C@@H](O)[C@@H]1O)Oc1ccccc1)C(=O)OCc1ccccc1 (some centres not stated),inactive,63,inactive,92,inactive,inactive,> 100,inactive,inactive,inactive,inactive,inactive,inactive,inactive,188,inactive,inactive,38,inactive,184,IC50 [1]: > 100 µM; half-life [26]: 15 min; IC50 [15]: > 100 µM; IC50 [18]: > 100 µM; IC50 [20]: > 100 µM; inhibition [25]: inactive
CC(C)OC(=O)[C@H](C)NP(=O)(OC[C@H]1O[C@@H](n2ccc(=O)[nH]c2=O)[C@@H](O)[C@@H]1O)Oc1cccc2ccccc12 (some centres not stated),inactive,67,inactive,> 100,inactive,inactive,84,inactive,inactive,inactive,inactive,inactive,inactive,inactive,181,inactive,inactive,77,inactive,250,IC50 [1]: > 100 µM; IC50 [15]: > 100 µM; IC50 [18]: > 100 µM; IC50 [20]: > 100 µM; inhibition [25]: inactive
O=c1ccn([C@@H]2O[C@H](CO)[C@@H](O)[C@@H]2O)c(=O)[nH]1 [ARAURIDINE],inactive,25,inactive,> 100,inactive,inactive,90,inactive,inactive,inactive,inactive,inactive,inactive,inactive,> 500,inactive,inactive,69,inactive,170,inhibition [25]: inactive
O=C(CNP(=O)(OC[C@H]1O[C@@H](n2ccc(=O)[nH]c2=O)[C@@H](O)[C@@H]1O)Oc1ccccc1)OCc1ccccc1 (some centres not stated),inactive,39,inactive,> 100,inactive,inactive,> 100,inactive,inactive,inactive,inactive,inactive,inactive,inactive,196,inactive,inactive,52,inactive,256,IC50 [1]: > 100 µM; IC50 [15]: > 100 µM; IC50 [18]: > 100 µM; IC50 [20]: > 100 µM; inhibition [25]: inactive
